According to ChEMBL document CHEMBL1125868, “Antidopaminergic effects of the stereoisomers of N-[(1-alkyl-2- pyrrolidinyl)methyl]-5-sulfamoylbenzamides and -2,3-dihydrobenzofuran-7-carboxamides” (J Med Chem, 1991):

Legend:
Mus musculus = test: Ability to inhibit apomorphine induced hyperactivity in mice after intraperitoneal administration; type: functional; details: ip
Method in brief: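 Male mice in groups of three, dosed ip 1 h before apomorphine HCl 0.5 mg/kg sc. Motor activity counted for 20 min right after apomorphine.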

D(2) dopamine receptor = D(2) dopamine receptor (Rattus norvegicus, UniProt P61169); test: Binding affinity towards dopamine receptor D2 using as [3H]-spiperone radioligand.
Method in brief: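 Rat striatal membranes washed in 50 mM Tris-HCl pH 7.7, then resuspended in 50 mM Tris-HCl pH 7.1 with NaCl, KCl, CaCl2, MgCl2, ascorbate and 10 μM pargyline, preincubated 10 min at 37 °C. Incubated with [3H]spiperone (0.2 nM final) for 20 min at 37 °C, then filtered. IC50 read from concentration-inhibition curves.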

[1] = tested on: Dopamine receptor (Mus musculus); test: Inhibitory effects on the hyperactivity against dopamine receptor after peroral administration

Chain of D(2) dopamine receptor (P61169 whole entry): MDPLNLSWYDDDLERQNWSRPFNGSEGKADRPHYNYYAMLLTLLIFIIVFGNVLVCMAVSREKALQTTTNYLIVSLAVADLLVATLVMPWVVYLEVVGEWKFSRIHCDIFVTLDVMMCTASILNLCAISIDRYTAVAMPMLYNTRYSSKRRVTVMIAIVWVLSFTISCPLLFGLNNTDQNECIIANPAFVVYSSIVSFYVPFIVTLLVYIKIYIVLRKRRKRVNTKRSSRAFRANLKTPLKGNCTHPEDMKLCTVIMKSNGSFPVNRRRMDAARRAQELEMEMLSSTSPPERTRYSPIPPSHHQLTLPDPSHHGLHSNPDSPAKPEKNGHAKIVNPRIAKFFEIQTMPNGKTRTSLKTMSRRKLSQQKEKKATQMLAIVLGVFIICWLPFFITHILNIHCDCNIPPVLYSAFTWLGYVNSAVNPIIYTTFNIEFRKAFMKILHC

| Compound | ED50 (Mus musculus) | Ki (D(2) dopamine receptor) | ED50 [1] |
| --- | --- | --- | --- |
| CCCCCCN1CCC[C@@H]1CNC(=O)c1cc(S(N)(=O)=O)cc2c1O[C@@H](C)C2 | 12.2 mg/kg | 6.7 nM |  |
| CCN1CCC[C@@H]1CNC(=O)c1cc(S(N)(=O)=O)cc2c1O[C@@H](C)C2 | 71.7 mg/kg | 400 nM | 419 mg/kg |
| CCCCN1CCC[C@H]1CNC(=O)c1cc(S(N)(=O)=O)cc2c1O[C@H](C)C2 | 72.1 mg/kg | 210 nM |  |
| CCN1CCC[C@H]1CNC(=O)c1cc(S(N)(=O)=O)ccc1OC [LEVOSULPIRIDE] | 9.3 mg/kg |  |  |
| CCN1CCC[C@H]1CNC(=O)c1cc(S(N)(=O)=O)cc2c1O[C@@H](C)C2 | 5.7 mg/kg | 9.6 nM | 60.3 mg/kg |
| CCCCCCN1CCC[C@@H]1CNC(=O)c1cc(S(N)(=O)=O)ccc1OC | 28.2 mg/kg | 59 nM | 65 mg/kg |
| CCCCN1CCC[C@@H]1CNC(=O)c1cc(S(N)(=O)=O)cc2c1O[C@@H](C)C2 | 3.7 mg/kg | 9.4 nM |  |
| CCN1CCC[C@H]1CNC(=O)c1cc(S(N)(=O)=O)cc2c1O[C@H](C)C2 | 11 mg/kg | 21 nM | 87.3 mg/kg |
| CCCCCCN1CCC[C@H]1CNC(=O)c1cc(S(N)(=O)=O)cc2c1O[C@@H](C)C2 | > 100 mg/kg |  |  |
| CCCCN1CCC[C@@H]1CNC(=O)c1cc(S(N)(=O)=O)cc2c1O[C@H](C)C2 | 11.6 mg/kg |  |  |
| CCN1CCC[C@@H]1CNC(=O)c1cc(S(N)(=O)=O)cc2c1O[C@H](C)C2 | 145 mg/kg | 650 nM |  |
| CCCCN1CCC[C@H]1CNC(=O)c1cc(S(N)(=O)=O)ccc1OC | 49.2 mg/kg | 51 nM | 135 mg/kg |
| CCCCN1CCC[C@@H]1CNC(=O)c1cc(S(N)(=O)=O)ccc1OC | 92.3 mg/kg | 230 nM | 184 mg/kg |
| CCCCCCN1CCC[C@H]1CNC(=O)c1cc(S(N)(=O)=O)ccc1OC | > 100 mg/kg | 1400 nM | > 100 mg/kg |
| CCN1CCC[C@@H]1CNC(=O)c1cc(S(N)(=O)=O)ccc1OC | > 250 mg/kg |  |  |
| CCCCN1CCC[C@H]1CNC(=O)c1cc(S(N)(=O)=O)cc2c1O[C@@H](C)C2 | 38.8 mg/kg | 95 nM |  |
